Reference: ChEMBL document CHEMBL1154995, “Synthesis of azaisoflavones and their inhibitory activities of NO production in activated microglia” (Bioorg Med Chem Lett, 2008)
The source made the active and inactive calls. The rule behind the calls is not given here.

Tests used:
[1] = tested on: BV-2; assay: Inhibition of NO production in LPS-activated mouse BV2 cells at 10 uM after 24 hrs by Griess method relative to control; type: functional; conditions: for inhibition at 10 µM: BV-2, 24 h
Method in brief: (§1)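 Murine BV-2 microglia stimulated with LPS 100 ng/mL with or without sample for 24 h; nitrite in culture medium measured by Griess reaction. Percent inhibition relative to LPS control at 10 μM, n = 3; IC50 also derived.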

[2] = tested on: BV-2; assay: Inhibition of NO production in LPS-activated mouse BV2 cells after 24 hrs by Griess method; type: functional, cell-based; conditions: BV-2, 24 h; method in brief: as §1
[3] = Cytotoxicity against mouse BV2 cells assessed as cell viability at 10 uM by MTT assay; type: cell-based; conditions: bv-2, 10 µM
Method in brief: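 BV-2 microglia viability determined by MTT assay alongside the LPS (100 ng/mL) nitrite experiment.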

[4] = tested on: BV-2; assay: Inhibition of iNOS expression in LPS-activated mouse BV2 cells at 1-10 uM after 6 hrs by Western blot; type: functional, cell-based
Method in brief: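 BV-2 cells treated 6 h with compound (1–10 μM) during LPS (100 ng/mL) activation; protein assessed by blotting with anti-tubulin as loading control; representative of three independent experiments.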

SMILES | IC50 [2] [µM] | inhibition at 10 µM [1] [%] | Activity [1] | Activity [3] | Activity [4]
Cn1cc(-c2ccc(O)cc2)c(=O)c2ccccc21 | 9.91 | 47.4 | – | – | –
COc1ccc(-c2c[nH]c3cc(OC)ccc3c2=O)cc1 | – | – | inactive | Toxic | –
O=c1c(-c2ccc(O)cc2)c[nH]c2cc(O)cc(O)c12 | 10.9 | 45 | – | – | –
CCn1cc(-c2ccc(O)cc2)c(=O)c2c(O)cc(O)cc21 [AZAISOFLAVONE] | 7.83 | 58.1 | – | – | Dose-dependent effect
CCn1cc(-c2ccc(OC)cc2)c(=O)c2ccccc21 | 25.8 | 14.9 | – | – | –
COc1ccc(-c2cn(C)c3ccccc3c2=O)cc1 | 18.8 | 31.9 | – | – | –
Cn1cc(-c2ccc(O)cc2)c(=O)c2c(O)cc(O)cc21 | 13.3 | 39.3 | – | – | –
COc1ccc(-c2c[nH]c3ccccc3c2=O)cc1 | – | – | inactive | Toxic | –

Further compounds by falling IC50 [2], results first:

IC50 [2] [µM] | SMILES | inhibition at 10 µM [1] [%] | Activity [1] | Activity [3] | Activity [4]
20.5 | COc1ccc(-c2c[nH]c3cc(OC)cc(OC)c3c2=O)cc1 | 23.2 | – | – | –
18.5 | CCn1cc(-c2ccc(O)cc2)c(=O)c2ccccc21 | 27 | – | – | –
17.6 | CCn1cc(-c2ccc(OC)cc2)c(=O)c2c(OC)cc(OC)cc21 | 27.3 | – | – | –
15.6 | O=c1c(-c2ccc(O)cc2)c[nH]c2ccccc12 | 29.5 | – | – | –
